Reference: ChEMBL document CHEMBL3525935, “Inhibition of P-glycoprotein leads to improved oral bioavailability of compound K, an anticancer metabolite of red ginseng extract produced by gut microflora” (Drug Metab Dispos, 2012)
pIC50: −log10 of the molar value. Active and inactive are the calls of the source. No cut-off for these calls is given here.

Legend:
[1] = Efflux ratio of permeability from basolateral to apical side over apical to basolateral side in human Caco2 cells; settings: Caco-2
[2] = Permeability across apical to basolateral side in human Caco2 cells; settings: Caco-2
MDR1 [3] = experiment: Permeability across apical to basolateral side in MDCK2-MDR1 cells at 2 uM; type: ADME, cell-based, Canis lupus familiaris, MDCK-II; settings: dog, MDCK-MDR1; read-out: permeability
Outline: (§1)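 Monolayers of Caco-2 (TC7; TEER >445 Ω/cm² for quality control), parental MDCKII, or MDR1-MDCKII cells. Bidirectional transport of 2 μM substrate in HBSS, pH 7.4 on both sides. Outputs were Pa-b, Pb-a and efflux ratio Pb-a/Pa-b, plus mass-balance recovery. Intracellular amount was measured at the end of transport and normalised to lysate protein (BCA). Three independent experiments.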

MDR1 [4] = experiment: Efflux ratio of permeability from basolateral to apical side over apical to basolateral side in MDCK2-MDR1 cells at 2 uM; type: ADME, cell-based, Canis lupus familiaris; settings: dog, MDCK-MDR1; outline: as §1
[5] = Drug uptake in human Caco2 cells assessed as intracellular level measured per mg of protein at 2 uM in presence of 50 uM verapamil P-gp inhibitor; type: ADME, cell-based; settings: caco-2, 2 µM
Outline: (§2)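 Caco-2 (TC7) monolayers, 2 μM substrate transported in HBSS at pH 7.4. Cyclosporine A (20 μM) or verapamil (50 μM) was added to the apical side. Intracellular amount was measured at the end of transport and normalised to lysate protein (BCA), in nmol/mg. Three independent experiments.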

[6] = Drug uptake in human Caco2 cells assessed as intracellular level measured per mg of protein at 2 uM; type: ADME, cell-based; settings: caco-2, 2 µM; outline: as §1
[7] = Permeability across apical to basolateral side in human Caco2 cells at 2 uM; type: ADME, cell-based; settings: Caco-2, read-out: permeability; outline: as §1
[8] = Drug uptake in human Caco2 cells assessed as intracellular level measured per mg of protein at 2 uM in presence of 20 uM cyclosporine A P-gp inhibitor; type: ADME, cell-based; settings: caco-2, 2 µM; outline: as §2
[9] = Permeability across apical to basolateral side in MDCK2 cells at 2 uM; type: ADME, cell-based, Canis lupus familiaris, MDCK-II; settings: dog, MDCK; read-out: permeability; outline: as §1
[10] = Permeability across basolateral to apical side in MDCK2 cells at 2 uM; type: ADME, cell-based, Canis lupus familiaris, MDCK-II; settings: dog, MDCK; read-out: permeability; outline: as §1
[11] = Efflux ratio of permeability from basolateral to apical side over apical to basolateral side in MDCK2 cells at 2 uM; type: ADME, cell-based, Canis lupus familiaris, MDCK-II; settings: dog, MDCK; outline: as §1
[12] = Drug uptake in MDCK2 cells assessed as intracellular level measured per mg of protein at 2 uM; type: ADME, cell-based, Canis lupus familiaris; settings: dog, mdck-ii; outline: as §1
MDR1 [13] = experiment: Permeability across basolateral to apical side in MDCK2-MDR1 cells at 2 uM; type: ADME, cell-based, Canis lupus familiaris, MDCK-II; settings: dog, MDCK-MDR1; read-out: permeability; outline: as §1
[14] = Drug uptake in MDCK2-MDR1 cells assessed as intracellular level measured per mg of protein at 2 uM; type: ADME, cell-based, Canis lupus familiaris; settings: dog, mdck-ii; outline: as §1
[15] = Tmax in wildtype FVB mouse at 10 mg/kg, po; type: ADME, organism-based; set-up: dose 10 mg/kg, route oral; settings: in vivo
Outline: (§3)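 Male mice aged 6–10 weeks, MDR1a/b knockout or wild-type FVB, fasted overnight. Single 10 mg/kg gavage dose in an oral suspending vehicle. Ten timed tail-snip blood samples (20–25 μl) were taken under isoflurane. Blood levels were measured by UPLC-MS; the standard curve spanned 19.5 nM–10 μM, with LLOQ 9.8 nM. Five mice per group; mean ± S.D.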

[16] = Cmax in wildtype FVB mouse at 10 mg/kg, po; type: ADME, organism-based; set-up: dose 10 mg/kg, route oral; settings: in vivo; outline: as §3
[17] = Drug elimination rate in wildtype FVB mouse at 10 mg/kg, po; type: ADME, organism-based; set-up: dose 10 mg/kg, route oral; settings: in vivo; outline: as §3
[18] = Half life in wildtype FVB mouse at 10 mg/kg, po; type: ADME, organism-based; set-up: dose 10 mg/kg, route oral; settings: in vivo; outline: as §3
[19] = Mean residence time (infinity) in wildtype FVB mouse at 10 mg/kg, po; type: ADME, organism-based; set-up: dose 10 mg/kg, route oral; settings: in vivo; outline: as §3
[20] = AUC (0 to time) in wildtype FVB mouse at 10 mg/kg, po; type: ADME, organism-based; set-up: dose 10 mg/kg, route oral; settings: plasma; outline: as §3
[21] = AUC (0 to infinity) in wildtype FVB mouse at 10 mg/kg, po; type: ADME, organism-based; set-up: time infinity, dose 10 mg/kg, route oral; settings: plasma; outline: as §3
[22] = Tmax in MDR1a/b(-/-) FVB mouse at 10 mg/kg, po; type: ADME, organism-based; set-up: dose 10 mg/kg, route oral; settings: in vivo; outline: as §3
[23] = Cmax in MDR1a/b(-/-) FVB mouse at 10 mg/kg, po; type: ADME, organism-based; set-up: dose 10 mg/kg, route oral; settings: in vivo; outline: as §3
[24] = Drug elimination rate in MDR1a/b(-/-) FVB mouse at 10 mg/kg, po; type: ADME, organism-based; set-up: dose 10 mg/kg, route oral; settings: in vivo; outline: as §3
[25] = Half life in MDR1a/b(-/-) FVB mouse at 10 mg/kg, po; type: ADME, organism-based; set-up: dose 10 mg/kg, route oral; settings: in vivo; outline: as §3
[26] = Mean residence time (infinity) in MDR1a/b(-/-) FVB mouse at 10 mg/kg, po; type: ADME, organism-based; set-up: dose 10 mg/kg, route oral; settings: in vivo; outline: as §3
[27] = AUC (0 to time) in MDR1a/b(-/-) FVB mouse at 10 mg/kg, po; type: ADME, organism-based; set-up: dose 10 mg/kg, route oral; settings: plasma; outline: as §3
[28] = AUC (0 to infinity) in MDR1a/b(-/-) FVB mouse at 10 mg/kg, po; type: ADME, organism-based; set-up: time infinity, dose 10 mg/kg, route oral; settings: plasma; outline: as §3
[29] = Oral bioavailability in rat; type: ADME, organism-based; settings: in vivo
[30] = Cytotoxicity against mouse LM1 cells assessed as cell growth inhibition after 48 hrs by MTT assay; type: functional, cell-based; settings: LM1, 48 h
[31] = Drug recovery in human Caco2 cells at 2 uM; type: ADME, cell-based; settings: Caco-2, read-out: Drug recovery; outline: as §1
[32] = Drug recovery in MDCK2 cells at 2 uM; type: ADME, cell-based, Canis lupus familiaris, MDCK-II; settings: dog, MDCK; read-out: Drug recovery; outline: as §1
MDR1 [33] = experiment: Drug recovery in MDCK2-MDR1 cells at 2 uM; type: ADME, cell-based, Canis lupus familiaris, MDCK-II; settings: dog, MDCK-MDR1; read-out: Drug recovery; outline: as §1
[34] = Permeability across basolateral to apical side in human Caco2 cells at 2 uM; type: ADME, cell-based; settings: Caco-2, read-out: permeability; outline: as §1
[35] = Efflux ratio of permeability from basolateral to apical side over apical to basolateral side in human Caco2 cells at 2 uM; type: ADME, cell-based; settings: Caco-2; outline: as §1
LM1 = experiment: Cytotoxicity against mouse LM1 cells assessed as cell growth inhibition upto 100 uM after 48 hrs by MTT assay; type: functional, cell-based
Outline: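 LM1 cells, a metastatic line derived from A/J mice, grown in DMEM with 10% FBS, 2 mM glutamine, penicillin/streptomycin and 1% nonessential amino acids. Seeded at 5×10^3 cells/well in 96-well plates, fed daily, and used 2–3 days after seeding.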

C[C@H]1O[C@@H](O[C@H]2[C@@H](O)C[C@H](O[C@H]3[C@@H](O)C[C@H](O[C@H]4CC[C@@]5(C)[C@H](CC[C@@H]6[C@@H]5C[C@@H](O)[C@]5(C)[C@@H](C7=CC(=O)OC7)CC[C@]65O)C4)O[C@@H]3C)O[C@@H]2C)C[C@H](O)[C@@H]1O [DIGOXIN]
efflux ratio [1]: 21 | Papp A→B [2]: 1.48 ×10⁻⁶ cm/s | Papp A→B at 2 µM (MDR1 [3]): 0.298 ×10⁻⁶ cm/s | efflux ratio at 2 µM (MDR1 [4]): 64

CC(C)=CCC[C@](C)(O[C@@H]1O[C@H](CO)[C@@H](O)[C@H](O)[C@H]1O)[C@H]1CC[C@]2(C)[C@@H]1[C@H](O)C[C@@H]1[C@@]3(C)CC[C@H](O)C(C)(C)[C@@H]3CC[C@]12C
Drug uptake [5]: 0.5 nmol/mg | Drug uptake [6]: 0.01 nmol/mg | Papp A→B at 2 µM [7]: 1.16 ×10⁻⁶ cm/s | Drug uptake [8]: 0.15 nmol/mg | Papp A→B at 2 µM [9]: 0.58 ×10⁻⁶ cm/s | Papp B→A at 2 µM [10]: 1.13 ×10⁻⁶ cm/s | efflux ratio at 2 µM [11]: 1.8 | Drug uptake [12]: 0.27 nmol/mg | Papp A→B at 2 µM (MDR1 [3]): 1.84 ×10⁻⁶ cm/s | Papp B→A at 2 µM (MDR1 [13]): 33.6 ×10⁻⁶ cm/s | efflux ratio at 2 µM (MDR1 [4]): 18.2 | Drug uptake [14]: 0.08 nmol/mg | Tmax [15]: 2.8 h | Cmax [16]: 130 nM | k el [17]: 3.61e-05 s⁻¹ | half-life [18]: 352 min | MRT inf [19]: 7.82 h | AUC [20]: 0.66 µM·h | AUC(0-inf) [21]: 0.75 µM·h | Tmax [22]: 5.6 h | Cmax [23]: 530 nM | k el [24]: 1.11e-05 s⁻¹ | half-life [25]: 1120 min | MRT inf [26]: 30.7 h | AUC [27]: 7.7 µM·h | AUC(0-inf) [28]: 17.6 µM·h | bioavailability [29]: 5% | pIC50 [30]: 4.73 | recovery at 2 µM [31]: 85% | recovery at 2 µM [32]: 85% | recovery at 2 µM (MDR1 [33]): 85% | Papp B→A at 2 µM [34]: 31 ×10⁻⁶ cm/s | efflux ratio at 2 µM [35]: 26.6

CC(C)=CCC[C@](C)(O[C@@H]1O[C@H](CO)[C@@H](O)[C@H](O)[C@H]1O)[C@H]1CC[C@]2(C)[C@@H]1[C@H](O)C[C@@H]1[C@@]3(C)CC[C@H](O[C@@H]4O[C@H](CO)[C@@H](O)[C@H](O)[C@H]4O)C(C)(C)[C@@H]3CC[C@]12C
growth inhibition (GI) (LM1): inactive
